Bridge positions count the residues as written; N and C are the ends. Peptide text beside a SMILES is read from it.
Molecular target: Integrin alpha-IIb/beta-3 (Homo sapiens, UniProt P08514+P05106)
Assay: Inhibition of platelet aggregation as the concentration necessary to inhibit the change in light.
Method in brief: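 Human gel-filtered platelets at 2 × 10^8/mL were mixed with 0.1 mg/mL human fibrinogen, 1 mM CaCl2 and compound, then aggregated with 10 µM ADP. Light transmittance was compared between control and treated samples.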

Sequence of Integrin alpha-IIb/beta-3 (P05106 27-788 limits assumed): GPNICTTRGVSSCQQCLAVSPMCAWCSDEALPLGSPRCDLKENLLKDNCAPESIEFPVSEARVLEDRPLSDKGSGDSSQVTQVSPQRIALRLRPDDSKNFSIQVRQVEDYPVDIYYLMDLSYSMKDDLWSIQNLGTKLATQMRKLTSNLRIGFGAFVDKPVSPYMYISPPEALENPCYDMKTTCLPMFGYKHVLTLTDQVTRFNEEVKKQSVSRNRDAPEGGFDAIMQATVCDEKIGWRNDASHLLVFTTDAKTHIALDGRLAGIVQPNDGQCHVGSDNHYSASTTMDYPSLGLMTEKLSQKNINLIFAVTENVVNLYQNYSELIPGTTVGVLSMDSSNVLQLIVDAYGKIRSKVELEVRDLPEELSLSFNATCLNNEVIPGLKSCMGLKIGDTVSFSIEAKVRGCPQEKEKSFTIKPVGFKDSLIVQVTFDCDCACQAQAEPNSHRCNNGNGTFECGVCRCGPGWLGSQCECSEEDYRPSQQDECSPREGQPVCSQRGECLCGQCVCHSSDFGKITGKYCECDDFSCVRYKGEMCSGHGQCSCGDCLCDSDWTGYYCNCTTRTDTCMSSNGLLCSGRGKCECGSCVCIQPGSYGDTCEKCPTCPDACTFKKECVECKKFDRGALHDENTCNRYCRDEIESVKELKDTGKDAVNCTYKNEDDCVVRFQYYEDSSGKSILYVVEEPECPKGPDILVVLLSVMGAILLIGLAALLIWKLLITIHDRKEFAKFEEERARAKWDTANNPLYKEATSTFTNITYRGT
Sequence of Integrin alpha-IIb/beta-3 (P08514 32-887 limits assumed): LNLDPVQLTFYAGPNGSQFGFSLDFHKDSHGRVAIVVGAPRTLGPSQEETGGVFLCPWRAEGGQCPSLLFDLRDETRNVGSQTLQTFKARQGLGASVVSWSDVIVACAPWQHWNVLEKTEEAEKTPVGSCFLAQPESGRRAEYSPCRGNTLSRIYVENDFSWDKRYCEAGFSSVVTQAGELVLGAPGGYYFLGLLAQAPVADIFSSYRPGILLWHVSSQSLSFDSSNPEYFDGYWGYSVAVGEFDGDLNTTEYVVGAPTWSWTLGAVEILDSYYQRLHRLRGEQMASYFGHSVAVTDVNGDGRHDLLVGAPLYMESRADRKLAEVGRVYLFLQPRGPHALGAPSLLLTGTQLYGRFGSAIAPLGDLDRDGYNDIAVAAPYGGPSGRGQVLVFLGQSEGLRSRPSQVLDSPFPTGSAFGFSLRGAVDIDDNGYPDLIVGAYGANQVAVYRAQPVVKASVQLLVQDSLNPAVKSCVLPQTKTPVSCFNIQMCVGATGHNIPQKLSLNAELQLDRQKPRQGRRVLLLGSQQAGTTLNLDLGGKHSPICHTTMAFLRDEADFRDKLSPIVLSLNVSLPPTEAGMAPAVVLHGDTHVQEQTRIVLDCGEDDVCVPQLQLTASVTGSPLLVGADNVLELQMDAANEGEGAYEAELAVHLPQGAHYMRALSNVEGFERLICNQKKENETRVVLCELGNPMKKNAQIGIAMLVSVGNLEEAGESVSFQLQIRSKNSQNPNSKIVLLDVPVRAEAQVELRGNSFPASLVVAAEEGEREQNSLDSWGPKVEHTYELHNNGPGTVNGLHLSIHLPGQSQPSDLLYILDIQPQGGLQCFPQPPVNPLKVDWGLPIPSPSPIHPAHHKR
Sequence of Integrin alpha-IIb/beta-3 (P08514 891-1039 limits assumed): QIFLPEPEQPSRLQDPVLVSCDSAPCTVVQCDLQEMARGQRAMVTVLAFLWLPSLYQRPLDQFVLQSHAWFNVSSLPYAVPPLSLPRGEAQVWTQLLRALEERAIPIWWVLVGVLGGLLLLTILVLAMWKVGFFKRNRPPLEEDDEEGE

IC50 [µM]	SMILES
38	NCCCCCCCCOc1ccc(C[C@H](NC(=O)OCc2ccccc2)C(=O)O)cc1 [3-[4-(8-Amino-octyloxy)-phenyl]-2-benzyloxycarbonylamino-propionic acid]
28	CC(C)(C)NCCCOc1ccc(C[C@H](NC(=O)OCc2ccccc2)C(=O)O)cc1 [(S)-2-Benzyloxycarbonylamino-3-[4-(3-tert-butylamino-propoxy)-phenyl]-propionic acid]
1.9	NCCCCCCOc1ccc(C[C@H](NS(=O)(=O)Cc2ccccc2)C(=O)O)cc1
6.2	O=C(N[C@@H](Cc1ccc(OCCCC2CCNCC2)cc1)C(=O)O)OCc1ccccc1 [(S)-2-Benzyloxycarbonylamino-3-[4-(3-piperidin-4-yl-propoxy)-phenyl]-propionic acid]
5.7	CCCC(=O)N[C@@H](Cc1ccc(OCCCCCCN)cc1)C(=O)O [(S)-3-[4-(6-Amino-hexyloxy)-phenyl]-2-butyrylamino-propionic acid]
18	CC(=O)N[C@@H](Cc1ccc(OCCCCCCN)cc1)C(=O)O [(S)-2-Acetylamino-3-[4-(6-amino-hexyloxy)-phenyl]-propionic acid]
> 1000	O=C(N[C@@H](Cc1ccc(OCCCc2ccccc2)cc1)C(=O)O)OCc1ccccc1
> 100	CC(C)(C)CC(C)(C)NCCCOc1ccc(C[C@H](NC(=O)OCc2ccccc2)C(=O)O)cc1 [(S)-2-Benzyloxycarbonylamino-3-{4-[3-(1,1,3,3-tetramethyl-butylamino)-propoxy]-phenyl}-propionic acid]
1.1	O=C(N[C@@H](Cc1ccc(OCCCCCN2CCNCC2)cc1)C(=O)O)OCc1ccccc1 [(S)-2-Benzyloxycarbonylamino-3-[4-(5-piperazin-1-yl-pentyloxy)-phenyl]-propionic acid]
5.2	CN1CCN(CCCOc2ccc(C[C@H](NC(=O)OCc3ccccc3)C(=O)O)cc2)CC1 [(S)-2-Benzyloxycarbonylamino-3-{4-[3-(4-methyl-piperazin-1-yl)-propoxy]-phenyl}-propionic acid]
0.24	O=C(N[C@@H](Cc1ccc(OC/C=C/CC2CCNCC2)cc1)C(=O)O)OCc1ccccc1 [(S)-2-Benzyloxycarbonylamino-3-[4-((E)-4-piperidin-4-yl-but-2-enyloxy)-phenyl]-propionic acid]
10	NCCCCCCOc1ccc(C[C@H](NC(=O)c2ccccc2)C(=O)O)cc1 [(S)-3-[4-(6-Amino-hexyloxy)-phenyl]-2-benzoylamino-propionic acid]
0.6	CCCCS(=O)(=O)N[C@H](CC(=O)O)Cc1ccc(OCCCC2CCNCC2)cc1 [(S)-3-(Butane-1-sulfonylamino)-4-[4-(3-piperidin-4-yl-propoxy)-phenyl]-butyric acid]

Continued, molecule first:

SMILES	IC50 [µM]
O=C(CCc1ccccc1)N[C@@H](Cc1ccc(OCCCCC2CCNCC2)cc1)C(=O)O [(S)-2-(3-Phenyl-propionylamino)-3-[4-(4-piperidin-4-yl-butoxy)-phenyl]-propionic acid]	0.1
CCCCC(=O)N[C@@H](Cc1ccc(OCCCCC2CCNCC2)cc1)C(=O)O [(S)-2-Pentanoylamino-3-[4-(4-piperidin-4-yl-butoxy)-phenyl]-propionic acid]	0.047
CCCCCC(=O)N[C@@H](Cc1ccc(OCCCCCCN)cc1)C(=O)O	5
O=C(O)[C@H](Cc1ccc(OCCCCC2CCNCC2)cc1)NS(=O)(=O)c1ccccc1 [(S)-2-Benzenesulfonylamino-3-[4-(4-piperidin-4-yl-butoxy)-phenyl]-propionic acid]	0.018
O=C(O)[C@H](Cc1ccc(OCCCCC2CCNCC2)cc1)NS(=O)(=O)c1cccs1 [(S)-3-[4-(4-Piperidin-4-yl-butoxy)-phenyl]-2-(thiophene-2-sulfonylamino)-propionic acid]	0.015
CCCS(=O)(=O)N[C@@H](Cc1ccc(OCCCCC2CCNCC2)cc1)C(=O)O [(S)-3-[4-(4-Piperidin-4-yl-butoxy)-phenyl]-2-(propane-1-sulfonylamino)-propionic acid]	0.023
O=C(O)[C@H](Cc1ccc(OCCCCC2CCNCC2)cc1)NS(=O)(=O)CCc1ccccc1 [(S)-2-(2-Phenyl-ethanesulfonylamino)-3-[4-(4-piperidin-4-yl-butoxy)-phenyl]-propionic acid]	0.029
CC(=O)N[C@H]1CSSC[C@@H](C(=O)O)NC(=O)[C@H](CC(=O)O)NC(=O)CNC(=O)[C@H](CCCNC(=N)N)NC1=O [(4S,7R,13R,16S)-16-Acetylamino-7-carboxymethyl-13-(3-guanidino-propyl)-6,9,12,15-tetraoxo-1,2-dithia-5,8,11,14-tetraaza-cycloheptadecane-4-carboxylic acid] (Ac-CRGDC-OH; disulfide 1-5)	0.68
CCC(=O)N[C@@H](Cc1ccc(OCCCCC2CCNCC2)cc1)C(=O)O [(S)-3-[4-(4-Piperidin-4-yl-butoxy)-phenyl]-2-propionylamino-propionic acid]	0.105
O=C(O)[C@H](Cc1ccc(OCCCCC2CCNCC2)cc1)NS(=O)(=O)/C=C/c1ccccc1 [(S)-2-((E)-2-Phenyl-ethenesulfonylamino)-3-[4-(4-piperidin-4-yl-butoxy)-phenyl]-propionic acid]	0.043
CCCCS(=O)(=O)N[C@H](CC(=O)O)Cc1ccc(OCCCCC2CCNCC2)cc1 [(S)-3-(Butane-1-sulfonylamino)-4-[4-(4-piperidin-4-yl-butoxy)-phenyl]-butyric acid]	0.14
CS(=O)(=O)N[C@@H](Cc1ccc(OCCCCC2CCNCC2)cc1)C(=O)O [(S)-2-Methanesulfonylamino-3-[4-(4-piperidin-4-yl-butoxy)-phenyl]-propionic acid]	0.063
O=C(N[C@@H](Cc1ccc(OCCCCN2CCNCC2)cc1)C(=O)O)OCc1ccccc1 [(S)-2-Benzyloxycarbonylamino-3-[4-(4-piperazin-1-yl-butoxy)-phenyl]-propionic acid]	0.5
N=C(N)NCCC[C@H](N)C(=O)NCC(=O)N[C@@H](CC(=O)O)C(=O)N[C@@H](Cc1c[nH]c2ccccc12)C(=O)O [2-[1-[1-amino-4-amino(imino)methylamino-(1S)-butylcarboxamidomethylcarboxamido]-2-carboxy-(1S)-ethylcarboxamido]-3-(1H-3-indolyl)-(2S)-propanoic acid] (H-RGDW-OH)	1.7
CC(=O)N[C@@H](Cc1ccc(OCCCCC2CCNCC2)cc1)C(=O)O [(S)-2-Acetylamino-3-[4-(4-piperidin-4-yl-butoxy)-phenyl]-propionic acid]	0.5
